Data taken from PubChem BioAssay.
Active and inactive are the calls of the source.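 The calls were made as follows, unless noted: active = Her2 level under about 52% in both replicate screens, with viability over 70% of control (limit read from the data); inconclusive = Her2 under the limit in one screen only, or viability under 70%; inactive = Her2 level above the set limit.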

How the values were obtained:
[1] = reducers of endogenous Her2 protein level, primary screen, SKBR3 breast tumor cells, AlphaScreen, ATP viability (AID 461); conditions: 18-24 h, measured here: SKBR3 viability, ATP luminescence, at 10 µM;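 as to Her2 level: lower value means less Her2 protein in the cells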;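 as to viability: percent of carrier control wells set as 100% viability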
[2] = target: Receptor tyrosine-protein kinase erbB-2 (Homo sapiens) (UniProt P04626); assay: as above; conditions: 18-24 h, at 10 µM, stronger effect = lower value
Chain of Receptor tyrosine-protein kinase erbB-2 (Homo sapiens) (P04626 whole entry, looked up): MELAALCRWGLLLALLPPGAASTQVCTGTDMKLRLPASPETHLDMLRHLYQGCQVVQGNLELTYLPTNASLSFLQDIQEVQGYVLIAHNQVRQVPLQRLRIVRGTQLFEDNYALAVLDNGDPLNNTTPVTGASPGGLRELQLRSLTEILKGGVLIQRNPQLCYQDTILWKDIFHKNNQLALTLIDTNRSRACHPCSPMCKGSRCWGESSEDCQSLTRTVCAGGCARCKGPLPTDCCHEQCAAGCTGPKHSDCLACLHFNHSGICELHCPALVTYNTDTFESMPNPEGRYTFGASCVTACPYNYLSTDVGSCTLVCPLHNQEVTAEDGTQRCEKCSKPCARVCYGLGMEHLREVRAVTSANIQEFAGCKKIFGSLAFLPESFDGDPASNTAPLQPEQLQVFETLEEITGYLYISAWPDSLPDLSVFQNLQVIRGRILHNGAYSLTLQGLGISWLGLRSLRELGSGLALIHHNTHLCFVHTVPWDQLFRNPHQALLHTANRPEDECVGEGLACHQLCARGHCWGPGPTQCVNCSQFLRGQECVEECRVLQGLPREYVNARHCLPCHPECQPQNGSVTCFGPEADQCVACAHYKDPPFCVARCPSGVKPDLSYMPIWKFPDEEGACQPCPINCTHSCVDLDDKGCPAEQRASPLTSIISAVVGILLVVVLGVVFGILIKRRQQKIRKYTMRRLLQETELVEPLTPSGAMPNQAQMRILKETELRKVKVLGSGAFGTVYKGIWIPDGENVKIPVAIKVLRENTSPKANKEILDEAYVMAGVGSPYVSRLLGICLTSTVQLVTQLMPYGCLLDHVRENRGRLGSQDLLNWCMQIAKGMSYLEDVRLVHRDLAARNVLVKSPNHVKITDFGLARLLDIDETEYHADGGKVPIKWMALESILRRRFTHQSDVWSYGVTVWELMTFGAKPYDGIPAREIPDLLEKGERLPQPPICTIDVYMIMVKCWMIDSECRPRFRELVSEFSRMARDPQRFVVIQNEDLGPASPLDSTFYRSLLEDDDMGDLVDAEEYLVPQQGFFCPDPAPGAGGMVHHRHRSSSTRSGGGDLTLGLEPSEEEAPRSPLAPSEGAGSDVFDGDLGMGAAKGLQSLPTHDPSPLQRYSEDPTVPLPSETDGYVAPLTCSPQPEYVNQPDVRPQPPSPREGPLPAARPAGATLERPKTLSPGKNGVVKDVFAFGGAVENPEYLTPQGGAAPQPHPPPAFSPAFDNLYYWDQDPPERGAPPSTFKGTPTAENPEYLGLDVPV

[3] = SK-BR-3 cell growth inhibitors, pilot screen, 24 h, human (AID 572;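 active = viability at or below 10% of carrier control in both of two separate runs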;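 also: compound exposure lasted between 18 and 24 h rather than exactly 24 h; 100% = carrier-treated control wells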); conditions: SK-BR-3 viability, CellTiter-Glo luminescence, at 10 µM, stronger effect = lower value
[4] = HUVEC growth inhibition – cell-based, human, primary screen (AID 575;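 active = viability at or below 30% in both replicate assays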;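 also: 100% = median of untreated cell wells with 0.1% DMSO on each plate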); conditions: HUVEC proliferation, CellTiter-Glo luminescence, 72 h; at 10 µM; stronger effect = lower value
Outline: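 Material: primary human umbilical vein endothelial cells / Schedule: 72 h exposure, 37 °C, 5% CO2, 30 min RT equilibration / Signal: ATP-based CellTiter-Glo luminescent read / Read-out basis: percent of median DMSO-control luminescence / Control set: 32 DMSO-only cell-control wells (high), 32 MePR drug-control wells (low) per plate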

[5] = growth inhibitors of H69AR lung tumor, primary screen, human, duplicate replicates (AID 580;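 active = viability at or under a set limit in both replicates, limit being median viability minus 3 SD, cut at about 48% in these data, passing the limit was not always enough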;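 also: 100% = mean luminescence of untreated wells and 0% = no signal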); conditions: H69AR lung tumor cells viability, ATP luminescence, 72 h; at 10 µM; stronger effect = lower value
[6] = reversal of MRP1-mediated doxorubicin resistance, pilot screen, H69AR cells, doxorubicin co-treatment (AID 601;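 active = viability loss from added drug above about 55%, and viability with drug at most 40%, in both replicates, limit read from the data, passing the limit was not always enough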); conditions: CellTiter-Glo, 72 h, at 10 µM; for differential viability (reversal): stronger effect = higher value
[7] = 384-well plate pilot, post-Golgi transport modulator project, inhibition of yeast transport mutant growth (AID 636; in the data active = inhibition above about 31%); conditions: absorbance 615 nm, about 18 h, stronger effect = higher value
[8] = growth suppression of yeast trafficking mutant, preliminary HTS, modulators of trafficking downstream of Golgi apparatus project, 1536-format plate, OD 615 nm (AID 637; in the data active = inhibition above about 30%); conditions: yeast transport mutant growth, absorbance 615 nm, 18 h; stronger effect = higher value
[9] = H69AR cells + 2 uM doxorubicin, measured here: viability with 2 uM doxorubicin, stronger effect = lower value
[10] = H69AR cells, compound alone cytotoxicity

Row | Structure (SMILES) | viability [1] [%] | Her2 level [2] | viability [3] | viability [4] | viability [5] | differential viability (reversal) ([6]; H69AR cells + 2 uM doxorubicin) | viability [6, 9] [%] | viability [6, 10] [%] | inhibition [7] | inhibition [8]
1 | Cn1c(=O)c2c(ncn2CC(=O)OCC(=O)NC2CCCc3ccccc32)n(C)c1=O (stereo not given) | 98 | 94% (inactive) | 98% (inactive) | 110% (inactive) | 97.7% (inactive) | 5.3% (inactive) | 92.4 | 97.7 | -0.68% (inactive) | 1.59% (inactive)
2 | COc1cc(OC)c(C2N(C)c3ccccc3N2C)cc1OC | 91.5 | 112% (inactive) | 91.5% (inactive) | 86.7% (inactive) | 107% (inactive) | 8.16% (inactive) | 98.4 | 107 | -5.68% (inactive) | 4.26% (inactive)
3 | Cc1cc(C(=O)CSc2nnc(-c3ccco3)o2)c(C)n1CC1COc2ccccc2O1 (stereo not given) | 91.5 | 94% (inactive) | 91.5% (inactive) | 74.3% (inactive) | 89% (inactive) | -9.8% (inactive) | 98.8 | 89 | -2.67% (inactive) | -9.52% (inactive)
4 | CCOC(=O)N1CCN(C(=O)C2c3cc(OC)c(OC)cc3C(=O)N3CCc4ccccc4C23)CC1 (stereo not given) | 116 | 97% (inactive) | 116% (inactive) | 102% (inactive) | 95.7% (inactive) | -0.775% (inactive) | 96.4 | 95.7 | -6.4% (inactive) | 0.49% (inactive)
5 | Nc1sccc1C(=O)c1ccccc1 | 85.5 | 118% (inactive) | 85.5% (inactive) | 82.6% (inactive) | 88.5% (inactive) | -2.76% (inactive) | 91.2 | 88.5 | -1.87% (inactive) | -0.16% (inactive)
6 | O=C(NCCCN1CCN(CCCNC(=O)c2ccc(F)cc2)CC1)c1ccc(F)cc1 | 92.5 | 98% (inactive) | 92.5% (inactive) | 89.9% (inactive) | 94.6% (inactive) | 4.58% (inactive) | 90 | 94.6 | -4.67% (inactive) | 0.81% (inactive)
7 | CC(C)COC(=O)N(C)c1ccc(C(O)(C(F)(F)F)C(F)(F)F)cc1 | 102 | 95% (inactive) | 102% (inactive) | 93.1% (inactive) | 89.8% (inactive) | 3.42% (inactive) | 86.4 | 89.8 | -2.57% (inactive) | -8.57% (inactive)
8 | Cc1ccc(C)n1NC(=O)c1ccco1 | 90 | 90% (inactive) | 90% (inactive) | 87.2% (inactive) | 94.8% (inactive) | -9.64% (inactive) | 104 | 94.8 | -2.76% (inactive) | -3.39% (inactive)
9 | COc1ccc(C(=O)N2CCCc3ccccc32)cc1 | 87.5 | 94% (inactive) | 87.5% (inactive) | 116% (inactive) | 104% (inactive) | 11.1% (inactive) | 93 | 104 | -4% (inactive) | 5.81% (inactive)
10 | O=C(NC1CCCCC1)N(Cc1ccccc1)Cc1ccco1 | 94.5 | 98% (inactive) | 94.5% (inactive) | 101% (inactive) | 100% (inactive) | 3.09% (inactive) | 97.3 | 100 | 0.54% (inactive) | -3.11% (inactive)
11 | O=C(CN(CCc1ccccc1)C(=O)CNS(=O)(=O)c1ccccc1)NCC1CCCO1 (stereo not given) | 91 | 87.5% (inactive) | 91% (inactive) | 86.9% (inactive) | 102% (inactive) | 5.36% (inactive) | 96.2 | 102 | -0.81% (inactive) | -2.13% (inactive)
12 | O=C(Nc1ccc2c(c1)OCCO2)C1CCCN(S(=O)(=O)c2cnc[nH]2)C1 (stereo not given) | 82.5 | 111% (inactive) | 82.5% (inactive) | 100% (inactive) | 94.7% (inactive) | 8.45% (inactive) | 86.2 | 94.7 | -3.2% (inactive) | -3.93% (inactive)
